Measured values taken from ChEMBL document CHEMBL1130046, “Modulation of melphalan resistance in glioma cells with a peripheral benzodiazepine receptor ligand-melphalan conjugate” (J Med Chem, 1997).

Key:
SF-126 = assay: The compound was tested for cytotoxicity against SF-126 (human) Glioma cell lines; assay type: functional, cell-based
Method in brief: (§1)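 Adherent cells seeded in their usual medium and allowed to attach overnight at 37 °C. Drugs added fresh, melphalan in saline and others in ethanol (≤1% of well volume), then 48 h at 37 °C. SRB read-out: TCA fixation, SRB staining, dye taken up in 10 mM Tris, absorbance 560 nm. Growth expressed as % of control and IC50 calculated; two or three experiments. C6-MR selected by weekly 24 h melphalan steps starting at 10 µM. DAOY MR kept under 70-78 µM melphalan for 24 h every third passage.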

RG2 = assay: The compound was tested for cytotoxicity against RG-2 (Rat) Glioma cell lines; assay type: functional, cell-based; method in brief: as §1
D283 Med [1] = assay: The compound was tested for cytotoxicity against D283 (human) Glioma cell lines; assay type: functional, cell-based
C6 [2] = assay: The compound was tested for cytotoxicity against C6-MR (Rat) Glioma cell lines; assay type: functional, cell-based; method in brief: as §1
Daoy [3] = assay: The compound was tested for cytotoxicity against DAOY MR (human) Glioma cell lines; assay type: functional, cell-based; method in brief: as §1
C6 [4] = assay: The compound was tested for cytotoxicity against C6 (Rat) Glioma cell lines; assay type: functional, cell-based; method in brief: as §1
D341 cell line [5] = assay: The compound was tested for cytotoxicity against D341 MR (human) Glioma cell lines; assay type: functional, cell-based
D341 cell line [6] = assay: The compound was tested for cytotoxicity against D341 (human) Glioma cell lines; assay type: functional, cell-based
SF-188 = assay: The compound was tested for cytotoxicity against SF-188 (human) Glioma cell lines; assay type: functional, cell-based; method in brief: as §1
D341 cell line [7] = assay: Glutathione (GSH) Concentrations D341 MR cell line in Human Medulloblastoma Cells; assay type: functional
Translocator protein [8] = molecular target: T1, Translocator protein (Rattus norvegicus, UniProt P16257); assay: Binding affinity for PBR (peripheral benzodiazepine receptor) in rat RG-2 glioma cells; assay type: cell-based, RG2
T1 sequence (P16257 whole entry, looked up): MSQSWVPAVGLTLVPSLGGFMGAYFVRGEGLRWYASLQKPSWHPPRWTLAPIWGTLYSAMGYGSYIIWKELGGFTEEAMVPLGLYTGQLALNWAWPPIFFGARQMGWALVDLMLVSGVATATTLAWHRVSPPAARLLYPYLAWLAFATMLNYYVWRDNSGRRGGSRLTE
Method in brief: (§2)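 Competitive displacement of [3H]Ro 5-4864 (1 nM final, 86.9 Ci/mmol) on rat whole-brain homogenate (~200 µg protein, 50 mM Tris-HCl pH 7.4) or C6/RG-2 cell homogenate (4 µg protein, 50 mM Tris-citrate pH 7.4). Incubation 60 min at 0-4 °C, duplicate tubes. Nonspecific binding with 10 µM PK-11195. Bound ligand collected by glass-fibre filtration, counted by scintillation, fitted by nonlinear regression.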

D341 cell line [9] = assay: Glutathione S-Transferase (GST) Activity against D341 MR cell line in Human Medulloblastoma Cells; assay type: functional
Translocator protein [10] = molecular target: T1, Translocator protein; assay: Binding affinity for PBR (peripheral benzodiazepine receptor) in rat C6 glioma cells; assay type: cell-based; method in brief: as §2
Daoy [11] = assay: Glutathione (GSH) Concentrations DAOY MR cell line in Human Medulloblastoma Cells; assay type: functional
Daoy [12] = assay: Glutathione S-Transferase (GST) Activity against DAOY cell line in Human Medulloblastoma Cells; assay type: functional
D283 Med [13] = assay: Glutathione (GSH) Concentrations D 283 cell line in Human Medulloblastoma Cells; assay type: functional
D283 Med [14] = assay: Glutathione S-Transferase (GST) Activity against D 283 MR cell line in Human Medulloblastoma Cells; assay type: functional
D283 Med [15] = assay: Glutathione (GSH) Concentrations D 283 MR cell line in Human Medulloblastoma Cells; assay type: functional
D341 cell line [16] = assay: Glutathione (GSH) Concentrations D341 cell line in Human Medulloblastoma Cells; assay type: functional
D283 Med [17] = assay: The compound was tested for cytotoxicity against D283 MR (human) Glioma cell lines; assay type: functional, cell-based
Daoy [18] = assay: Glutathione (GSH) Concentrations DAOY cell line in Human Medulloblastoma Cells; assay type: functional
D283 Med [19] = assay: Glutathione S-Transferase (GST) Activity against D283 cell line in Human Medulloblastoma Cells; assay type: functional
Translocator protein [20] = molecular target: T1, Translocator protein; assay: The compound was tested for binding affinity against PBR(peripheral benzodiazepine receptor) in normal rat brain homogenate; assay type: tissue-based; method in brief: as §2
Daoy [21] = assay: The compound was tested for cytotoxicity against DAOY(human) […] cell lines; assay type: functional, cell-based; method in brief: as §1
D341 cell line [22] = assay: Glutathione S-Transferase (GST) Activity against D 341cell line in Human Medulloblastoma Cells; assay type: functional
Daoy [23] = assay: Glutathione S-Transferase (GST) Activity against DAOY MR cell line in Human Medulloblastoma Cells; assay type: functional
[24] = molecular target: Translocator protein (Rattus norvegicus) (UniProt P16257); assay: Benzodiazepine receptor density in normal rat brain homogenate; assay type: tissue-based; method in brief: as §2
Chain of Translocator protein (Rattus norvegicus) (P16257 whole entry, looked up): as above

[25] = molecular target: Translocator protein (Rattus norvegicus) (UniProt P16257); assay: Benzodiazepine receptor density in rat RG-2 glioma cells; assay type: cell-based; settings: RG2; method in brief: as §2
[26] = molecular target: Translocator protein (Rattus norvegicus) (UniProt P16257); assay: Benzodiazepine receptor density in rat C6 glioma cells; assay type: cell-based; method in brief: as §2
Daoy [27] = assay: The compound was tested for cytotoxicity against DAOY (human) Glioma cell lines; assay type: functional, cell-based; method in brief: as §1

Compound | IC50 (SF-126) [µM] | IC50 (RG2) [µM] | IC50 (D283 Med [1]) [µM] | IC50 (C6 [2]) [µM] | IC50 (Daoy [3]) [µM] | IC50 (C6 [4]) [µM] | IC50 (D341 cell line [5]) [µM] | IC50 (D341 cell line [6]) [µM] | IC50 (SF-188) [µM] | IC50 (D283 Med [17]) [µM] | IC50 (Translocator protein [20]) [µM] | other results
N[C@@H](Cc1ccc(N(CCCl)CCCl)cc1)C(=O)O | 103 | 15.2 | 6.8 | 74.9 | 140 | 11 | 52.4 | 12.4 | 35.4 |  |  | 
CCOC(=O)[C@@H](Cc1ccc(N(CCCl)CCCl)cc1)NC(=O)CCCN1C(=O)CN=C(c2ccccc2)c2cc(Cl)ccc21 | 21 | 34.3 | 72.3 | 74.4 | 29.3 | 43.4 | 32.8 | 25 | 17.3 | 25 | 327 | GSH (D341 cell line [7]): 33.2 µM/g; IC50 (Translocator protein [8]): 390 µM; GST activity (D341 cell line [9]): 327.9 nM min-1 (mg of protein)-1; IC50 (Translocator protein [10]): 289 µM; GSH (Daoy [11]): 10.8 µM/g; GST activity (Daoy [12]): 88.7 nM min-1 (mg of protein)-1; GSH (D283 Med [13]): 18.4 µM/g; GST activity (D283 Med [14]): 417.3 nM min-1 (mg of protein)-1; GSH (D283 Med [15]): 50.7 µM/g; GSH (D341 cell line [16]): 17.5 µM/g; GSH (Daoy [18]): 11.4 µM/g; GST activity (D283 Med [19]): 150.6 nM min-1 (mg of protein)-1; IC50 (Daoy [21]): 40 µM; GST activity (D341 cell line [22]): 212.6 nM min-1 (mg of protein)-1; GST activity (Daoy [23]): 84 nM min-1 (mg of protein)-1
CN1C(=O)CN=C(c2ccc(Cl)cc2)c2cc(Cl)ccc21 [RO-54864] | > 100 | > 100 |  |  |  | > 200 |  |  | 138 |  |  | Bmax (pM (mg of protein)-1) [24]: 0.29; Bmax (pM (mg of protein)-1) [25]: 33; Bmax (pM (mg of protein)-1) [26]: 22
O=C1CN=C(c2ccccc2)c2cc(Cl)ccc2N1 [NORDAZEPAM] | > 100 | > 200 | > 200 |  | > 200 | > 200 | > 200 | > 200 | > 100 | > 200 | 520 | IC50 (Daoy [27]): > 200 µM
